NadD block – inhibitors of Staphylococcus aureus NadD; AID 602399; purified NadD enzyme, colorimetric absorbance read-out; 360,000 tested, 0.78% active; inhibition, % at 20 µM; in the data active = inhibition above about 26%
XiGFP reactiv – X-chromosome reactivation activator; activation, % at 7.58 µM; XiGFP mouse fibroblasts, % GFP-positive cells imaging, 3 d; cells co-treated with 5-aza-dC sensitizer; scaled so ellipticine positive control = 100%; 360,000 tested, 0.055% active;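 active = mean normalized replicate activation at least 10% and every replicate at or above 10%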;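 also: 0% = median of on-plate neutral control wells and 100% = ellipticine 6 µM median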
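Assay system – SV40-immortalized XiGFP fibroblast cells, line 68-5-11 · Buffer or medium – DMEM supplemented with 5-aza-dC as sensitizing agent · Dosing – one concentration, pinned · Benchmarks – positive control ellipticine, 6 µM final · Times – 3 days compound exposure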
Rpn11 inh – Rpn11 (human) deubiquitinase inhibition. inhibition, % at 20 µM. O00487. 360,000 tested, 0.59% active. human 26S proteasome, Ub4-pepOG fluorescence polarization; 20S core pre-blocked with epoxomicin;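 active = inhibition at 20 µM, scaled to each plate's controls, above about 33%, limit read from the data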
ABHD5 PLIN5 PPI – ABHD5-PLIN5 protein interaction inhibition. Q00G26+Q8WTS1. Split G. princeps luciferase complementation, luminescence, 4 h. inhibition, % at 4 µM. 360,000 tested, 0.78% active. AID 602281;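 active = inhibition above the mean inhibition across every tested compound plus 3 SD, cut at about 22% in these data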;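 also: 0% = DMSO only wells and the 100% control is not disclosed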
Rin1-Abl PPI inh – blocks binding of human Rin1 to Abl. P00519+Q13671. TR-FRET Rin1/Abl binding, biochemical. inhibition, % at 7.35 µM. 360,000 tested, 0.4% active; in the data active = inhibition above about 5%, passing the limit was not always enough
Target sequence (P00519 whole entry, looked up): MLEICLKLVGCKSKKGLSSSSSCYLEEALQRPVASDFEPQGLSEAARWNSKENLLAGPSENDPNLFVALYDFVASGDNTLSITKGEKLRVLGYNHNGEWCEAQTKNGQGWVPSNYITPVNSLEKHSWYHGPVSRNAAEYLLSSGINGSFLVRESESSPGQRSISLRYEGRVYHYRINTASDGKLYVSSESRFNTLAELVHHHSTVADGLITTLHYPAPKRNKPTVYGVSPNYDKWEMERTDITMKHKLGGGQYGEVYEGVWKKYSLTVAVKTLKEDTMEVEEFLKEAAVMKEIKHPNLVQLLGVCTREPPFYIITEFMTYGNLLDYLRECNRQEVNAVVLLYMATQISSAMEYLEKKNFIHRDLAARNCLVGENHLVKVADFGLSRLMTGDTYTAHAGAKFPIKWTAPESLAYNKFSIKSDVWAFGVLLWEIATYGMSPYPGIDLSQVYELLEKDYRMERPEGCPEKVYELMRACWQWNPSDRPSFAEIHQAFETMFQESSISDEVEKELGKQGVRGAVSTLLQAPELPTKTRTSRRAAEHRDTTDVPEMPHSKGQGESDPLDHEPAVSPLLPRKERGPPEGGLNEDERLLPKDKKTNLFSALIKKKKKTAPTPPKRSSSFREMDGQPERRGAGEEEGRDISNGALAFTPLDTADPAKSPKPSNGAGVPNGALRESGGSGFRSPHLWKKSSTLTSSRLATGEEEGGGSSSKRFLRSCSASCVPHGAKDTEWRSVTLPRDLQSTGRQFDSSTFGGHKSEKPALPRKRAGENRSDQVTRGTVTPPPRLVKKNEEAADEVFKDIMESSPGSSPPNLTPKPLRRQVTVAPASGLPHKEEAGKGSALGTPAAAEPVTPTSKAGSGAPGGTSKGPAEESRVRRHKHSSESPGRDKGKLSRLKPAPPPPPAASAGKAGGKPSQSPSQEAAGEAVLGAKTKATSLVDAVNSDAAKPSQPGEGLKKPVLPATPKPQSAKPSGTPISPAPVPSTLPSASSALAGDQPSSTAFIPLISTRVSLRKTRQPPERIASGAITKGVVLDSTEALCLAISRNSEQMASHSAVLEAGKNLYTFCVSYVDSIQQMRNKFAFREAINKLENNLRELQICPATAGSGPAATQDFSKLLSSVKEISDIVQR
Target sequence (Q13671 whole entry, looked up): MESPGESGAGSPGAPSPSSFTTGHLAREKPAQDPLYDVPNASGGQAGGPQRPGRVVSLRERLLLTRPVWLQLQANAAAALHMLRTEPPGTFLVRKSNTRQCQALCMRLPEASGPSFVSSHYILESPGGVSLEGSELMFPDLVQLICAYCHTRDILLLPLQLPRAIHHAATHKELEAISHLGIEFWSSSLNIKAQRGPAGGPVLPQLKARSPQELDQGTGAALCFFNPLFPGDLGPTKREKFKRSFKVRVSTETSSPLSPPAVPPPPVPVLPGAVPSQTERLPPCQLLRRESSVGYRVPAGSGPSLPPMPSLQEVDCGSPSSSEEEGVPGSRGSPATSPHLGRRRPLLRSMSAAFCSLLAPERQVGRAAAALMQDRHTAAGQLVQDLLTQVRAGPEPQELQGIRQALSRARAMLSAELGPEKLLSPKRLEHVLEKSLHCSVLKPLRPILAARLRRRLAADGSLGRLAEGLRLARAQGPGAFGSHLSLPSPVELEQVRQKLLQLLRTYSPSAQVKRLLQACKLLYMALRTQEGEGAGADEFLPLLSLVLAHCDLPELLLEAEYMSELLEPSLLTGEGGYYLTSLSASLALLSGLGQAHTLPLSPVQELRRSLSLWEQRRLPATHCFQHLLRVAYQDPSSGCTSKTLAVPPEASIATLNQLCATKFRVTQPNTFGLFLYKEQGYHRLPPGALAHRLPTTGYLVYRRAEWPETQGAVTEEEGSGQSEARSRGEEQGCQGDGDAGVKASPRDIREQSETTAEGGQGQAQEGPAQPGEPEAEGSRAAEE
Rpn11 inh conf – confirmation of human proteasome Rpn11 inhibitors. 1,900 tested, 29% active. purified human 26S proteasome, Ub4-pepOG fluorescence polarization; proteasome pretreated with epoxomicin. shares compounds with Rpn11 inh. AID 602318. inhibition, % at 20 µM
MMP-2 counter – blocks human MMP-2, flagging nonselective RPN11 hits; shares compounds with Rpn11 inh; recombinant MMP-2, FRET peptide cleavage fluorescence; inhibition, % at 20 µM; 1,900 tested, 4% active; AID 602330;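 also: human MMP-2 activated beforehand with APMA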
Thrombin FP – blocks bovine thrombin, flagging nonselective RPN11 hits; inhibition, % at 20 µM; shares compounds with Rpn11 inh; 1,900 tested, 13% active; bovine thrombin cleavage of Ub4-pepOG, fluorescence polarization;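 active = mean inhibition at least 40% at 20 µM, or signal 3 deviations below plate average, so some actives read negative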;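 also: plate controls were thrombin with DMSO for no effect and buffer wells lacking thrombin for full effect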
* = called active by the depositor; . = not tested or not shown; + = active, no number. In the library only some 1.9% were active in any assay of this set; here they are far more common. Rule as the data show it, unless noted: active = inhibition above about 40%; inactive = the rest.

SMILES | NadD block | XiGFP reactiv | Rpn11 inh | ABHD5 PLIN5 PPI | Rin1-Abl PPI inh | Rpn11 inh conf | MMP-2 counter | Thrombin FP
C=C1CCN(C(CC(C)C)C(=O)OC)S(=O)(=O)c2ccccc21 (stereo not drawn) | 0.7 | 0.0 | 5.1 | 2.3 | 0.1 | . | . | .
Oc1cc(Br)ccc1C=Nc1ccc(N2CCCCC2)cc1 | 2.1 | 0.0 | 47.6* | -11.1 | 2.7 | 24.7 | -25.8 | 9.4
COc1cc(/C=C2\SC(=S)N(CC(=O)Nc3ccccn3)C2=O)cc(OC)c1OC | 27.9 | -0.1 | 59.9* | -5.3 | -2.6 | 38.1 | -5.2 | 25.0
C[C@@H]1CN([C@@H](C)CO)S(=O)(=O)c2ccc(C#C[C@@H](C)O)cc2O[C@H]1CN(C)Cc1ccc(-c2ccccc2)cc1 | . | -1.1 | . | . | . | . | . | .
Cc1ccccc1S(=O)(=O)N1C[C@H](O)COC[C@@H]2O[C@H](CC(=O)NCc3ccccc3Cl)CC[C@H]21 | . | 0.1 | . | . | . | . | . | .
O=C(NN1C(=O)/C(=C/c2cccs2)SC1=S)c1cccnc1 | 0.7 | 0.5 | 42.1* | -6.2 | -4.7 | 1.6 | -9.1 | -8.4
CCN1C(=O)CS/C1=C(\C#N)S(=O)(=O)c1ccccc1 | 6.2 | . | 42.2* | -8.6 | -3.1 | 33.5 | 16.4 | 22.8
COc1ccc2c3c([nH]c2c1)[C@H](CO)N(Cc1cccc(F)c1)CC31CN(CC2CC2)C1 | . | -0.1 | . | . | . | . | . | .
CO[C@@H]1CN(C)C(=O)c2cc(NC(C)=O)ccc2OC[C@H](C)N(CCC(F)(F)F)C[C@@H]1C | . | -0.4 | . | . | . | . | . | .
COc1cc(C(=O)Nc2nnc(-c3sccc3C)s2)cc(OC)c1OC | -0.8 | . | 174.2* | 1.0 | -5.9 | 30.8 | -52.3 | 64.0*
COc1ccc(NC(=O)Nc2ccc3c(c2)C(=O)N([C@@H](C)CO)C[C@@H](C)[C@@H](CN(C)C(=O)Cc2ccccc2)OCCCC[C@@H](C)O3)cc1 | . | 0.0 | . | . | . | . | . | .
COc1ccc(-c2cnc3c(c2)C(=O)N([C@@H](C)CO)C[C@@H](C)[C@H](CN(C)S(=O)(=O)c2ccc(OC)cc2)O3)cc1 | . | -0.5 | . | . | . | . | . | .
Cn1ccc(-c2ccccc2)n1 | -2.3 | 0.0 | 1.0 | 1.7 | 5.7 | . | . | .
CS(=O)(=O)c1cccc(-c2nnc(NC(=O)c3ccc4ncsc4c3)o2)c1 | 11.7 | 0.0 | 6.8 | 6.3 | 3.8 | . | . | .
CC(=O)c1ccc(NC(=O)c2ccc(COc3ccccc3[N+](=O)[O-])o2)cc1 | -5.5 | 0.0 | 49.4* | 10.9 | -0.4 | 6.8 | -2.7 | -29.1
COCCOC(=O)C1=C(C)NC(=O)NC1c1c(OC)ncnc1OC (stereo not drawn) | -2.2 | . | 164.3* | -5.8 | 4.6 | -10.6 | -6.3 | -10.2
N#C/C(=C\c1ccc(-c2cccc([N+](=O)[O-])c2)o1)C(=O)N1CCOCC1 | -3.6 | 0.0 | -6.6 | 9.9 | -8.1 | . | . | .
Cc1noc(C)c1NC(=O)N1C[C@@H](O)COC[C@@H]2O[C@@H](CC(=O)N[C@@H]3CCN(Cc4ccccc4)C3)CC[C@H]21 | . | -0.1 | . | . | . | . | . | .
C[C@@H]1CCCCO[C@H](CN(C)C(=O)CCCN(C)C)[C@@H](C)CN([C@H](C)CO)C(=O)c2cc(NC(=O)CCCN(C)C)ccc2O1 | . | 0.0 | . | . | . | . | . | .
Nc1cccc2[nH]c(C(F)(F)F)nc12 | 22.2 | 0.0 | 54.2* | 4.5 | -1.4 | 22.8 | -4.8 | -17.6
O=C1NC[C@H](Cc2ccccc2)N(C[C@H]2CCCN2C[C@H](Cc2ccccc2)N2C[C@H](Cc3ccc(O)cc3)N(CCc3ccccc3)C(=O)C2=O)C1=O | 25.4 | 0.0 | 0.9 | 13.2 | -4.1 | . | . | .
Fc1ccc(-c2nc3c4ccccc4ccn3c2Cc2cccc(Cl)c2)cc1 | 9.4 | 0.0 | 43.2* | -3.5 | 3.6 | 67.7* | 3.7 | 73.9*
CCOC(=O)/C=c1\s/c(=C\c2ccc(C(F)(F)F)cc2)c(=O)n1CC(=O)NCc1ccco1 | 4.1 | 0.1 | 49.4* | 4.9 | 3.2 | 36.1 | -28.6 | 38.2
CCc1ccc(C(=O)COC(=O)c2ccc(-c3nnc(-c4ccccc4)o3)cc2)cc1 | 0.5 | . | 44.3* | -4.7 | -3.6 | 8.0 | 5.4 | -12.5
Cc1ccsc1/C=C/c1ccc2cccc(O)c2n1 | 13.2 | . | 2.9 | -10.5 | -2.7 | . | . | .

Screens (PubChem BioAssay)
